Measurements reported in ChEMBL document CHEMBL1128557, “Synthesis, antitumor activity, and chemical properties of silaplatin and related platinum (II) and platinum (IV) complexes derived from beta-silyl amines” (J Med Chem, 1995).
“And” between values parts separate entries of the source, which are not always exact repeats. Identical values can stand only once.

Assays:
[1] = system: Tumor Cell line; assay: Evaluated in vitro for the log10 molecular concentration that caused […] tumor growth of 60 human tumor cell lines.; format: functional, cell-based
Summary of the method: (§1)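 Cells preincubated 24 h, then exposed to the agent at five 10-fold dilutions (0.01–100 μM for the platinum complexes) for 48 h. Cells fixed in situ and stained; solubilized stain read spectrophotometrically. Panel of leukemia, non-small-cell lung, ovarian and renal lines. Log GI50 or TGI taken per cell line in one experiment, then averaged across lines.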

[2] = system: Tumor Cell line; assay: Evaluated in vitro for the log10 molecular concentration that caused 50 % inhibition of tumor growth of 60 human tumor cell lines; format: functional, cell-based; summary of the method: as §1
[3] = system: Tumor Cell line; assay: The compound was evaluated in vitro for the log10 molecular concentration that caused 50 % of 60 human tumor cell line kills; format: ADME, cell-based
Summary of the method: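 Human tumor cell lines (leukemia, non-small-cell lung, ovarian, renal) were preincubated 24 h. Platinum complexes were then added as five 10-fold dilutions, 0.01–100 μM, for 48 h, followed by in situ fixation and staining, with solubilized stain read spectrophotometrically. Log LC50 (50% cell kill) was averaged across cell lines within one experiment.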

[4] = system: Mus musculus; assay: The compound was evaluated for the mean body weight change (BWC) in mice infected with cisplatin resistant L1210 Leukemia (dose 20 mg/kg, ip),day 1; format: functional, organism-based; design: dose 20 mg/kg
Summary of the method: (§2)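 CD2F1 mice, 6 or 10 per dose group (20 or 30 controls), were implanted ip on day 0 with 10⁵ L1210/0 (parent) or L1210/cisplatin (resistant) leukemia cells. Complexes were given ip in saline plus Tween 80 on days 1, 5 and 9. Read-out was mean body weight change per group, day 5 minus day 1. Sensitive and resistant arms ran simultaneously from the same preparations.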

[5] = system: Mus musculus; assay: The compound was evaluated for the mean body weight change (BWC) in mice infected with cisplatin sensitive L1210 Leukemia (dose 40 mg/kg, ip),day 1; format: functional, organism-based; design: dose 40 mg/kg
Summary of the method: (§3)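 CD2F1 mice implanted ip on day 0 with 10^5 L1210/0 (parent) leukemia cells, in groups of 6 or 10 (20 or 30 controls). Complexes given ip in saline plus Tween 80 on days 1, 5 and 9. BWC is the group mean weight change, day 5 minus day 1. MST is median survival and %ILS is calculated from MST, both from dying mice only, excluding day 30 survivors.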

[6] = system: Mus musculus; assay: The compound was evaluated for the median survival time (MST) in mice infected with cisplatin sensitive L1210 Leukemia (dose 20 mg/kg, ip), day 1; format: functional, organism-based; design: dose 20 mg/kg; summary of the method: as §3
[7] = system: Mus musculus; assay: The compound was evaluated for the median survival time (MST) in mice infected with cisplatin sensitive L1210 Leukemia (dose 10 mg/kg, ip), day 5; format: functional, organism-based; design: dose 10 mg/kg; summary of the method: as §3
[8] = organism: Mus musculus; assay: The compound was evaluated for the percentage increase in life span (ILS) based on dying mice only (excludes day 15 survivors) for following doses against L1210 Leukemia cell line, day1; format: functional, organism-based
[9] = system: Mus musculus; assay: The compound was evaluated for the mean body weight change (BWC) in mice infected with cisplatin sensitive L1210 Leukemia (dose 20 mg/kg, ip),day 9; format: functional, organism-based; design: dose 20 mg/kg; summary of the method: as §3
[10] = system: Mus musculus; assay: The compound was evaluated for the mean body weight change (BWC) in mice infected with cisplatin sensitive L1210 Leukemia (dose 10 mg/kg, ip),day 9; format: functional, organism-based; design: dose 10 mg/kg; summary of the method: as §3
[11] = system: Mus musculus; assay: The compound was evaluated for the median survival time (MST) in mice infected with cisplatin sensitive L1210 Leukemia (dose 80 mg/kg, ip), day 5; format: functional, organism-based; design: dose 80 mg/kg; summary of the method: as §3
[12] = system: Mus musculus; assay: The compound was evaluated for the mean body weight change (BWC) in mice infected with cisplatin sensitive L1210 Leukemia (dose 80 mg/kg, ip),day 5; format: functional, organism-based; design: dose 80 mg/kg; summary of the method: as §3
[13] = system: Mus musculus; assay: The compound was evaluated for the mean body weight change (BWC) in mice infected with cisplatin resistant L1210 Leukemia (dose 15 mg/kg, ip),day 1; format: functional, organism-based; design: dose 15 mg/kg; summary of the method: as §2
[14] = system: Mus musculus; assay: The compound was evaluated for the median survival time (MST) in mice infected with cisplatin sensitive L1210 Leukemia (dose 15 mg/kg, ip), day 1; format: functional, organism-based; design: dose 15 mg/kg; summary of the method: as §3
[15] = organism: Mus musculus; assay: The compound was evaluated for the percentage increase in life span (ILS) based on dying mice only (excludes day 40 survivors) for following doses against L1210 Leukemia cell line, day5; format: functional, organism-based
[16] = system: Mus musculus; assay: The compound was evaluated for the median survival time (MST) in mice infected with cisplatin sensitive L1210 Leukemia (dose 20 mg/kg, ip), day 9; format: functional, organism-based; design: dose 20 mg/kg; summary of the method: as §3
[17] = system: Mus musculus; assay: The compound was evaluated for the median survival time (MST) in mice infected with cisplatin resistant L1210 Leukemia (dose 30 mg/kg, ip), day 1; format: functional, organism-based; design: dose 30 mg/kg
Summary of the method: (§4)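 On day 0, 10⁵ parent or cisplatin-resistant L1210 cells were implanted ip into CD2F1 mice, 6 or 10 per dose group (20 or 30 controls). Dosing was ip on days 1, 5 and 9 in saline plus Tween 80. Median survival time was taken from dying mice only, excluding day-30 survivors. Both sublines were tested concurrently.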

[18] = system: Mus musculus; assay: The compound was evaluated for the mean body weight change (BWC) in mice infected with cisplatin sensitive L1210 Leukemia (dose 80 mg/kg, ip),day 9; format: functional, organism-based; design: dose 80 mg/kg; summary of the method: as §3
[19] = organism: Mus musculus; assay: The compound was evaluated for the percentage increase in life span (ILS) based on dying mice only (excludes day 20 survivors) for following doses against L1210 Leukemia cell line, day1; format: functional, organism-based
[20] = system: Mus musculus; assay: The compound was evaluated for the mean body weight change (BWC) in mice infected with cisplatin sensitive L1210 Leukemia (dose 10 mg/kg, ip),day 5; format: functional, organism-based; design: dose 10 mg/kg; summary of the method: as §3
[21] = system: Mus musculus; assay: The compound was evaluated for the mean body weight change (BWC) in mice infected with cisplatin sensitive L1210 Leukemia (dose 30 mg/kg, ip),day 1; format: functional, organism-based; design: dose 30 mg/kg; summary of the method: as §3
[22] = system: Mus musculus; assay: The compound was evaluated for the mean body weight change (BWC) in mice infected with cisplatin resistant L1210 Leukemia (dose 30 mg/kg, ip),day 1; format: functional, organism-based; design: dose 30 mg/kg; summary of the method: as §2
[23] = system: Mus musculus; assay: The compound was evaluated for the median survival time (MST) in mice infected with cisplatin sensitive L1210 Leukemia (dose 40 mg/kg, ip), day 9; format: functional, organism-based; design: dose 40 mg/kg; summary of the method: as §3
[24] = system: Mus musculus; assay: The compound was evaluated for the median survival time (MST) in mice infected with cisplatin sensitive L1210 Leukemia (dose 80 mg/kg, ip), day 9; format: functional, organism-based; design: dose 80 mg/kg; summary of the method: as §3
[25] = system: Mus musculus; assay: The compound was evaluated for the mean body weight change (BWC) in mice infected with cisplatin sensitive L1210 Leukemia (dose 20 mg/kg, ip),day 1; format: functional, organism-based; design: dose 20 mg/kg; summary of the method: as §2
[26] = system: Mus musculus; assay: The compound was evaluated for the median survival time (MST) in mice infected with cisplatin sensitive L1210 Leukemia (dose 10 mg/kg, ip), day 1; format: functional, organism-based; design: dose 10 mg/kg; summary of the method: as §3
[27] = organism: Mus musculus; assay: The compound was evaluated for the percentage increase in life span (ILS) based on dying mice only (excludes day 10 survivors) for following doses against L1210 Leukemia cell line, day5; format: functional, organism-based
[28] = system: Mus musculus; assay: The compound was evaluated for the median survival time (MST) in mice infected with cisplatin sensitive L1210 Leukemia (dose 20 mg/kg, ip), day 5; format: functional, organism-based; design: dose 20 mg/kg; summary of the method: as §3
[29] = organism: Mus musculus; assay: The compound was evaluated for the percentage increase in life span (ILS) based on dying mice only (excludes day survivors) for following doses against L1210 Leukemia cell line, day1; format: functional, organism-based; summary of the method: as §3
[30] = system: Mus musculus; assay: The compound was evaluated for the median survival time (MST) in mice infected with cisplatin sensitive L1210 Leukemia (dose 40 mg/kg, ip), day 5; format: functional, organism-based; design: dose 40 mg/kg; summary of the method: as §3
[31] = system: Mus musculus; assay: The compound was evaluated for the median survival time (MST) in mice infected with cisplatin sensitive L1210 Leukemia (dose 10 mg/kg, ip), day 9; format: functional, organism-based; design: dose 10 mg/kg; summary of the method: as §3
[32] = organism: Mus musculus; assay: The compound was evaluated for the percentage increase in life span (ILS) based on dying mice only (excludes day 40 survivors) for following doses against L1210 Leukemia cell line, day9; format: functional, organism-based
[33] = system: Mus musculus; assay: The compound was evaluated for the median survival time (MST) in mice infected with cisplatin resistant L1210 Leukemia (dose 20 mg/kg, ip), day 1; format: functional, organism-based; design: dose 20 mg/kg; summary of the method: as §4
[34] = system: Mus musculus; assay: The compound was evaluated for the mean body weight change (BWC) in mice infected with cisplatin sensitive L1210 Leukemia (dose 15 mg/kg, ip),day 1; format: functional, organism-based; design: dose 15 mg/kg; summary of the method: as §3
[35] = system: Mus musculus; assay: The compound was evaluated for the mean body weight change (BWC) in mice infected with cisplatin sensitive L1210 Leukemia (dose 40 mg/kg, ip),day 5; format: functional, organism-based; design: dose 40 mg/kg; summary of the method: as §3
[36] = system: Mus musculus; assay: The compound was evaluated for the median survival time (MST) in mice infected with cisplatin sensitive L1210 Leukemia (dose 30 mg/kg, ip), day 1; format: functional, organism-based; design: dose 30 mg/kg; summary of the method: as §3
[37] = system: Mus musculus; assay: The compound was evaluated for the mean body weight change (BWC) in mice infected with cisplatin resistant L1210 Leukemia (dose 5 mg/kg, ip),day 1; format: functional, organism-based; design: dose 5 mg/kg; summary of the method: as §2
[38] = system: Mus musculus; assay: The compound was evaluated for the median survival time (MST) in mice infected with cisplatin resistant L1210 Leukemia (dose 15 mg/kg, ip), day 1; format: functional, organism-based; design: dose 15 mg/kg; summary of the method: as §4
[39] = system: Mus musculus; assay: The compound was evaluated for the median survival time (MST) in mice infected with cisplatin resistant L1210 Leukemia (dose 5 mg/kg, ip), day 1; format: functional, organism-based; design: dose 5 mg/kg; summary of the method: as §4
[40] = system: Mus musculus; assay: The compound was evaluated for the mean body weight change (BWC) in mice infected with cisplatin sensitive L1210 Leukemia (dose 5 mg/kg, ip),day 1; format: functional, organism-based; design: dose 5 mg/kg; summary of the method: as §3
[41] = system: Mus musculus; assay: The compound was evaluated for the mean body weight change (BWC) in mice infected with cisplatin sensitive L1210 Leukemia (dose 20 mg/kg, ip),day 5; format: functional, organism-based; design: dose 20 mg/kg; summary of the method: as §3
[42] = system: Mus musculus; assay: The compound was evaluated for the median survival time (MST) in mice infected with cisplatin sensitive L1210 Leukemia (dose 5 mg/kg, ip), day 1; format: functional, organism-based; design: dose 5 mg/kg; summary of the method: as §3
[43] = organism: Mus musculus; assay: The compound was evaluated for the percentage increase in life span (ILS) based on dying mice only (excludes day 20 survivors) for following doses against L1210 Leukemia cell line, day5; format: functional, organism-based

Substance: [Bis(aminomethyl)diethylsilane]tetrachloroplatinum(IV)
- TGI [1]: 46.8 µM
- GI50 [2]: 3.02 µM

Substance: [Bis(aminomethyl)dimethylsilane]dichloroplatinum (II) [listing 1 of 2 here]
- Log LC50 [3]: > -4.01

Substance: [Bis(aminomethyl)dimethylsilane]dichloroplatinum (II) [listing 2 of 2 here]
- BWC [4]: -2.7 g
- BWC [5]: -2.9 g
- MST [6]: 16.8 days
- MST [7]: 18 days
- TGI [1]: 83.2 µM
- ILS [8]: 83%
- BWC [9]: -0.2 g
- BWC [10]: -0.2 g
- MST [11]: 11.8 days
- BWC [12]: -3.5 g
- BWC [13]: -0.4 g
- MST [14]: 16.3 days
- ILS [15]: 248%
- MST [16]: 22.5 days
- MST [17]: 14.8 days
- BWC [18]: -4.3 g
- ILS [19]: 88%
- BWC [20]: -0.9 g
- BWC [21]: -1.1 g
- BWC [22]: -2.5 g
- MST [23]: 11.7 days
- MST [24]: 6.3 days
- BWC [25]: -1 g
- MST [26]: 22.5 days and 10.5 days
- ILS [27]: 109%
- MST [28]: 20.5 days
- ILS [29]: 152%
- MST [30]: 30 days
- MST [31]: 15.5 days
- ILS [32]: 31%
- MST [33]: 13.8 days
- BWC [34]: -1.7 g
- BWC [35]: -0.9 g
- MST [36]: 21.5 days
- BWC [37]: 0.1 g
- MST [38]: 18.3 days
- GI50 [2]: 20.4 µM
- MST [39]: 12.5 days
- BWC [40]: -0.4 g
- BWC [41]: -0.6 g
- MST [42]: 21.5 days
- ILS [43]: 138%
